Measurements published in ChEMBL document CHEMBL3351594, “Cytotoxic dimeric epipolythiodiketopiperazines from the ascomycetous fungus Preussia typharum” (J Nat Prod, 2014).
The source made the active and inactive calls. The calls are words filed in the database; no cut-off is given here.

Assays:
[1] = system: M14; test: Cytotoxicity against human M14 cells by SRB method; assay type: functional
In short: (§1)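 NCI-60 in vitro drug screening panel. Values are the molar concentrations giving 50% growth inhibition (GI50) and total growth inhibition (TGI).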

[2] = system: MDA-MB-435; test: Cytotoxicity against human MDA-MB-435 cells by SRB method; assay type: functional; in short: as §1
[3] = system: SK-MEL-5; test: Cytotoxicity against human SK-MEL-5 cells by SRB method; assay type: functional
In short: (§2)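 NCI-60 in vitro screen panel of human tumor lines; GI50 (molar concentration giving 50% growth inhibition) and TGI (total growth inhibition) taken from dose–response data.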

[4] = Cytotoxicity against human OVCAR4 cells by SRB method; assay type: functional; in short: as §1
[5] = Cytotoxicity against human OVCAR8 cells by SRB method; assay type: functional; in short: as §1
[6] = Cytotoxicity against human NCI-ADR-RES cells by SRB method; assay type: functional; in short: as §1
[7] = Cytotoxicity against human SKOV3 cells by SRB method; assay type: functional; details: SK-OV-3
In short: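 SRB assay in SK-OV-3 cells; percent cell growth per Boyd et al.; GI50, TGI and LC50 fitted from dose–response curves of percent growth; mean ± SE, n = 3 or 4 independent experiments.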

[8] = system: 786-0; test: Cytotoxicity against human 786-0 cells by SRB method; assay type: functional; in short: as §1
[9] = system: A498; test: Cytotoxicity against human A498 cells by SRB method; assay type: functional; in short: as §1
[10] = system: CAKI-1; test: Cytotoxicity against human Caki1 cells by SRB method; assay type: functional; in short: as §1
[11] = system: RXF 393; test: Cytotoxicity against human RXF393 cells by SRB method; assay type: functional; in short: as §1
[12] = system: SN12C; test: Cytotoxicity against human SN12C cells by SRB method; assay type: functional; in short: as §2
[13] = Cytotoxicity against human UO31 cells by SRB method; assay type: functional; in short: as §2
[14] = system: BT-549; test: Cytotoxicity against human BT549 cells by SRB method; assay type: functional; in short: as §1
[15] = Cytotoxicity against human P-gp expressing SKOV3-M6/6 cells by SRB assay; assay type: functional
In short: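 SRB assay in SK-OV-3/MDR-1-6/6 cells, a single-cell clone of SKOV-3/MDR1 (P-gp). Percent cell growth follows Boyd et al. GI50 was derived from dose–response curves of percent growth. Results are mean ± SE of n = 3 or 4 independent experiments. Relative resistance is calculated against parental SK-OV-3.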

[16] = target: mTORC1 (Homo sapiens) (UniProt P42345+Q8N122+Q9BVC4); test: Inhibition of mTORC1 in human HeLa cells assessed as inhibition of S6 kinase phosphorylation at T389 up to 100 nM after 30 mins by Western blotting analysis; assay type: cell-based
mTORC1 (Homo sapiens), sequence (Q8N122 whole entry, looked up, other chains not shown): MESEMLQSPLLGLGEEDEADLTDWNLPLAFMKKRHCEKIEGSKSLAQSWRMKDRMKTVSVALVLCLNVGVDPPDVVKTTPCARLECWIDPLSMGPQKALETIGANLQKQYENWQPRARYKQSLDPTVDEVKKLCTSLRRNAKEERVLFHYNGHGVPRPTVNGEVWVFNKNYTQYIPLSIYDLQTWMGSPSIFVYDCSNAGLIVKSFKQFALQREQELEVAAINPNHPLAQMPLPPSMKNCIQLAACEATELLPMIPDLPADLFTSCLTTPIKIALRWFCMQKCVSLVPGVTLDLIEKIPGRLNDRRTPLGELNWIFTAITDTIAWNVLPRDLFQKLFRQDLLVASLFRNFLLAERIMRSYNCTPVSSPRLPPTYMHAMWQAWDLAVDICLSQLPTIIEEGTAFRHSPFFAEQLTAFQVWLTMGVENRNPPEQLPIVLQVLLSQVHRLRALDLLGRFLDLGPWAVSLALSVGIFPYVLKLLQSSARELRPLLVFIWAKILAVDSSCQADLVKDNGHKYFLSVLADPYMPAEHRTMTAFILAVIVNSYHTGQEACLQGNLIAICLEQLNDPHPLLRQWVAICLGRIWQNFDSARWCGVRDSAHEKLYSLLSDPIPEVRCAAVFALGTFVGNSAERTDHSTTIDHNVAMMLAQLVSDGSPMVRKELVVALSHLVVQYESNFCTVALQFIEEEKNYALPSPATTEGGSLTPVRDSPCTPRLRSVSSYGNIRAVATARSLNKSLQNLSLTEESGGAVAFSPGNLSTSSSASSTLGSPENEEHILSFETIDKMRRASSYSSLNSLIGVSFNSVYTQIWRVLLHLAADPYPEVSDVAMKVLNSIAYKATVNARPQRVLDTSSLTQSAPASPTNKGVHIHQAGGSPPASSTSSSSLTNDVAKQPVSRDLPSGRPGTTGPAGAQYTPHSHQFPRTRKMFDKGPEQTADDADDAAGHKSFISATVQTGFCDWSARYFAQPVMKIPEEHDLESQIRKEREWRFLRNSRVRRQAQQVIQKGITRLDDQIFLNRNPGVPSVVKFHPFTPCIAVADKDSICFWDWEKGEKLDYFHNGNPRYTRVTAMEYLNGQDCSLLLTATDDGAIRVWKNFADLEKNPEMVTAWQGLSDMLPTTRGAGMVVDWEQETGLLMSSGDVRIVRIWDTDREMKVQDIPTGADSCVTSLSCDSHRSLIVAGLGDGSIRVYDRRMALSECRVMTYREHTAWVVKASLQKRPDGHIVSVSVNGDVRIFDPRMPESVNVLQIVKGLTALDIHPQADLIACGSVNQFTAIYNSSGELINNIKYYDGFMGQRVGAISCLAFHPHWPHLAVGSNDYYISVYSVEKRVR
mTORC1 (Homo sapiens), sequence (Q9BVC4 whole entry, looked up, other chains not shown): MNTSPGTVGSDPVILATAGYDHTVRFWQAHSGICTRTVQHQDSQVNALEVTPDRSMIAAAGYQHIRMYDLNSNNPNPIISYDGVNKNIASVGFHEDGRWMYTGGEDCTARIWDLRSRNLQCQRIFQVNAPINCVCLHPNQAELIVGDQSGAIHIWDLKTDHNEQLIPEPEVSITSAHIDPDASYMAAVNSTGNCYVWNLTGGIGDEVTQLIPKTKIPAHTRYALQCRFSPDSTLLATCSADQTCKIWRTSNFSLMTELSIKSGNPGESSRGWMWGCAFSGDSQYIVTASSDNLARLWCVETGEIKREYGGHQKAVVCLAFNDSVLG
In short: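 HeLa whole-cell lysates after vehicle or compound treatment; equal protein on SDS-PAGE, PVDF blot probed for S6 kinase, P-T389-S6 kinase and actin, ECL detection.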

[17] = system: HeLa; test: Inhibition of Histone-lysine N-methyltransferase Su(var)3-9 in human HeLa cells assessed as high H3K9me3 expression at 200 nM after 1 to 24 hrs by immunoblotting analysis; assay type: cell-based
In short: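 HeLa cells treated with vehicle or 200 nM for 1–24 h; log-phase cells lysed with protease inhibitors, equal protein by SDS-PAGE, PVDF transfer, probed for H3K9me3 and actin, ECL detection.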

[18] = system: CCRF-CEM; test: Cytotoxicity against human CCRF-CEM cells by SRB method; assay type: functional; in short: as §1
[19] = system: HL-60(TB); test: Cytotoxicity against human HL-60(TB) cells by SRB method; assay type: functional
In short: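 Tested in the NCI-60 in vitro screening panel. GI50 is the molar concentration giving 50% growth inhibition, and TGI is the molar concentration giving total growth inhibition.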

[20] = system: SR; test: Cytotoxicity against human SR cells by SRB method; assay type: functional; in short: as §2
[21] = system: HOP-62; test: Cytotoxicity against human HOP62 cells by SRB method; assay type: functional; in short: as §1
[22] = system: HOP-92; test: Cytotoxicity against human HOP92 cells by SRB method; assay type: functional; in short: as §1
[23] = system: COLO 205; test: Cytotoxicity against human COLO205 cells by SRB method; assay type: functional; in short: as §1
[24] = system: HCC 2998; test: Cytotoxicity against human HCC2998 cells by SRB method; assay type: functional; in short: as §1
[25] = Cytotoxicity against human HCT116 cells by SRB method; assay type: functional; in short: as §1
[26] = system: KM12; test: Cytotoxicity against human KM12 cells by SRB method; assay type: functional; in short: as §1
[27] = system: SW-620; test: Cytotoxicity against human SW620 cells by SRB method; assay type: functional; in short: as §2
[28] = system: SF-295; test: Cytotoxicity against human SF295 cells by SRB method; assay type: functional; in short: as §1
[29] = system: SF-539; test: Cytotoxicity against human SF539 cells by SRB method; assay type: functional; in short: as §1
[30] = system: SNB-19; test: Cytotoxicity against human SNB19 cells by SRB method; assay type: functional; in short: as §2
[31] = system: SNB-75; test: Cytotoxicity against human SNB75 cells by SRB method; assay type: functional; in short: as §2
[32] = system: LOX IMVI; test: Cytotoxicity against human LOXIMVI cells by SRB method; assay type: functional; in short: as §1
[33] = read-out: LC50 (the source's name)

Q: Which results are given for `CC(C)[C@@]12SS[C@]3(C(=O)N1C)[C@@H](O)[C@]1(C45c6ccccc6N[C@H]4N4C(=O)[C@@]6(CO)SS[C@@]4(C(=O)N6C)[C@H]5O)c4ccccc4N[C@@H]1N3C2=O` (stereo not given in full)?
A: GI50 [1]: 13.5 nM; TGI [1]: 53.7 nM; CC50 [1, 33]: 182 nM; GI50 [2]: 10.7 nM; TGI [2]: 28.8 nM; CC50 [2, 33]: 120 nM; GI50 [3]: 14.8 nM; TGI [3]: 57.5 nM; CC50 [3, 33]: 151 nM; GI50 ([4]; OVCAR-4): 5.9 nM; TGI ([4]; OVCAR-4): 12.9 nM; CC50 ([4]; OVCAR-4, read-out: LC50 (the source's name)): 27.5 nM; GI50 ([5]; OVCAR-8): 9.5 nM; TGI ([5]; OVCAR-8): 19.1 nM; CC50 ([5]; OVCAR-8, read-out: LC50 (the source's name)): 38 nM; GI50 [6]: 33.9 nM; TGI [6]: 120 nM; CC50 [6, 33]: 355 nM; GI50 [7]: 11.5 nM; LC50 [7]: 190 nM; TGI [7]: 33.9 nM; GI50 [8]: 11.7 nM; TGI [8]: 26.3 nM; CC50 [8, 33]: 70.8 nM; GI50 [9]: 9.8 nM; TGI [9]: 28.2 nM; CC50 [9, 33]: 105 nM; GI50 [10]: 8.7 nM; TGI [10]: 22.4 nM; CC50 [10, 33]: 85.1 nM; GI50 [11]: 7.8 nM; TGI [11]: 14.8 nM; CC50 [11, 33]: 28.2 nM; GI50 [12]: 22.9 nM; TGI [12]: 525 nM; CC50 [12, 33]: 1780 nM; GI50 ([13]; UO-31): 9.8 nM; TGI ([13]; UO-31): 26.3 nM; CC50 ([13]; UO-31, read-out: LC50 (the source's name)): 100 nM; GI50 [14]: 14.8 nM; TGI [14]: 66.1 nM; CC50 [14, 33]: 209 nM; GI50 [15]: 33 nM; inhibition [16]: inactive; inhibition [17]: inactive; GI50 [18]: 9.3 nM; TGI [18]: 38 nM; CC50 [18, 33]: > 50000 nM; GI50 [19]: 26.3 nM; TGI [19]: 195 nM; CC50 [19, 33]: > 50000 nM; GI50 [20]: 11.2 nM; TGI [20]: 31.6 nM; CC50 [20, 33]: > 50000 nM; GI50 [21]: 11.7 nM; TGI [21]: 30.9 nM; CC50 [21, 33]: 110 nM; GI50 [22]: 11 nM; TGI [22]: 28.8 nM; CC50 [22, 33]: 112 nM; GI50 [23]: 14.8 nM; TGI [23]: 49 nM; CC50 [23, 33]: 155 nM; GI50 [24]: 53.7 nM; TGI [24]: 115 nM; CC50 [24, 33]: 246 nM; GI50 ([25]; HCT-116): 12.3 nM; TGI ([25]; HCT-116): 51.3 nM; CC50 ([25]; HCT-116, read-out: LC50 (the source's name)): 162 nM; GI50 [26]: 19.5 nM; TGI [26]: 87.1 nM; CC50 [26, 33]: 295 nM; GI50 [27]: 8.3 nM; TGI [27]: 31.6 nM; CC50 [27, 33]: 129 nM; GI50 [28]: 57.5 nM; TGI [28]: 155 nM; CC50 [28, 33]: 417 nM; GI50 [29]: 15.1 nM; TGI [29]: 58.9 nM; CC50 [29, 33]: 200 nM; GI50 [30]: 112 nM; TGI [30]: 513 nM; CC50 [30, 33]: 1660 nM; GI50 [31]: 13.5 nM; TGI [31]: 50.1 nM; CC50 [31, 33]: 158 nM; GI50 [32]: 8.3 nM; TGI [32]: 21.4 nM; CC50 [32, 33]: 46.8 nM
